The results in this text go back to PMC3483416 (Archives of biochemistry and biophysics, 2012).

A short description of the data set: Steady-state intrinsic tryptophan fluorescence of BclXL. The format is physicochemical. The conditions noted are these: 5μM BclXL, excitation 290nm, 25 °C. The method, boiled down:
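Tryptophan emission of 5 μM full-length human BclXL (N-His, E. coli-expressed) alone in 50 mM acetate pH 4, phosphate pH 6, Tris pH 8 or CAPS pH 10. 25 °C, 10-mm cuvette; excitation 290 nm; emission scanned 300–500 nm; 2.5-nm bandwidths. Spectra corrected against buffer reference. At least three repeats.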

Turning to “full-length BclXL: Full-length human BclXL (residues 1-233), N-terminal His-tag, expressed in Escherichia coli”, where the note is “pH 4, 6, 8, 10”, the “intrinsic fluorescence vs pH” value was “drops as the pH changes from 4 to 6, it undergoes substantial enhancement at pH 8 only to drop again at pH 10”. In addition, for the setting “pH-independent”, the tryptophan emission maximum result is listed as “around 338 nm”.
